Assay outcomes from PubChem.
Compounds with a hit are over-represented: about 1.8% of the library has one in this group of screens.
M5 PAM: positive allosteric modulators of human muscarinic M5 receptor. P08912. CHO-K1 hM5, Fluo-8 calcium, ACh EC20 PAM; 0% = ACh EC20, 100% = ACh EC100. activation, % at 3 µM. 0.3% of 360,000 active;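 active = activation above the run cutoff, the mean activation of all test compounds plus 3 SD, cut at about 18% in these data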
Target sequence (P08912 whole entry, looked up): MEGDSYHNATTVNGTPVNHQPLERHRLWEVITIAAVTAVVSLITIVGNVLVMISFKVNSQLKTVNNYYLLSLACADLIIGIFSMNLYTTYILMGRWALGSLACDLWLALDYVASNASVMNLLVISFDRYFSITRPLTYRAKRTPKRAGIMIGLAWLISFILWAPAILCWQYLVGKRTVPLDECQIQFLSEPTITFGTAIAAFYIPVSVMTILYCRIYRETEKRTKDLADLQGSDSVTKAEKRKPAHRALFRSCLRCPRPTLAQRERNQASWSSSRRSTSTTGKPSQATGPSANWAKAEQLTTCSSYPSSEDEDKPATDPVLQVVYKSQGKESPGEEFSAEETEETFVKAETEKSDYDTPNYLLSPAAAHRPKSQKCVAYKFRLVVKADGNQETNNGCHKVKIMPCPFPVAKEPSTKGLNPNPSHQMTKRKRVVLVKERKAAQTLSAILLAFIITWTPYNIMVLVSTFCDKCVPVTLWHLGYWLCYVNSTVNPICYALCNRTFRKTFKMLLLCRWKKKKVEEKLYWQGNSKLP
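system = human M5 receptor in CHO-K1 cells | compound = one concentration, 3 µM final (nominal) | schedule = Post-acetylcholine fluorescence recording 140 s | signal = Fluo-8 calcium dye fluorescence, kinetic read | benchmarks = low control EC20 acetylcholine (0%), high control EC100 acetylcholine (100%) | repeats = singlicate, one well per test compound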
M4 antag: blocks acetylcholine activation of human M4 receptor. CHO-hM4 cells, ACh EC80, Fluo-8 calcium fluorescence. 0.73% of 360,000 active. AID 624125. P08173. inhibition, % at 3 µM;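 active = inhibition above its plate's cutoff, the mean inhibition of sample wells plus 3 SD, cut at about 27% in these data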;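 also: 0% = acetylcholine EC80 with DMSO and 100% = DMSO without agonist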
CHRM4 agonist: CHRM4 agonism in calcium assay; P08173; CHO-K1 hM4/Gqi5, Fluo-8 calcium fluorescence; vehicle 0%, full acetylcholine response 100%; activation, % at 3 µM; 0.14% of 360,000 active;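 active = activation above the run mean over all test wells plus 3 SD, cut at about 32% in these data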;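 also: peak over basal fluorescence ratio per well then scaled between controls; 0% = DMSO wells and 100% = acetylcholine at EC100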
CHRM5 agonist: agonists of human muscarinic M5 receptor (CHRM5) | CHO-K1 hM5 cells, Fluo-8 calcium fluorescence; 0% DMSO wells, 100% maximal acetylcholine response | AID 624037 | P08912 | 0.19% of 360,000 active | activation, % at 3 µM;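 active = activation above the run's mean over test compounds plus 3 SD, cut at about 23% in these data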;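 also: signal is peak over basal fluorescence ratio across the kinetic read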
CHRM5 antagonist: CHRM5 antagonism in calcium assay | CHO-hM5 cells, Fluo-8 calcium fluorescence, ACh EC80 | inhibition, % at 3 µM | 0.59% of 360,000 active | P08912;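 active = inhibition above a per-plate cutoff, the mean of that plate's test compounds plus 3 SD, cut at about 27% in these data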;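 also: 0% = acetylcholine EC80 with DMSO and 100% = DMSO without agonist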
M4 PAM: CHRM4 positive allosteric modulation | P08173 | CHO-K1 hM4/Gqi5, Fluo-8 calcium fluorescence, ACh EC20; 0% = ACh EC20, 100% = maximal ACh | activation, % at 3 µM | 0.4% of 360,000 active | AID 624126;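 active = activation above its plate's cutoff, the mean activation of sample wells plus 3 SD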
Active calls of the source: *.

SMILES	M5 PAM	M4 antag	CHRM4 agonist	CHRM5 agonist	CHRM5 antagonist	M4 PAM
N#CC(C#N)=C1C=CC=CN1/C(=C\c1ccco1)C(=O)c1ccccc1	-3	30*	2	-5	10	-12
CCOC(=O)c1ccc(NC(=S)N2CCCC(C(=O)OCC)C2)cc1 (stereo not drawn)	-6	5	3	23	17	-3
COC(=O)C1=CN(c2ccc(OC)cc2)C=C(C(=O)OC)C1c1ccc([N+](=O)[O-])cc1	11	-9	0	-7	-3	20*
CN(c1ccccc1)S(=O)(=O)c1ccc(NC(=O)c2nc(S(C)(=O)=O)ncc2Cl)cc1	-12	78*	21	2	31*	-14
COc1ccc(NC(=O)c2oc3ccc(S(=O)(=O)N4CCC5(CC4)OCCO5)cc3c2C)cc1	-24	26	32*	12	19	-10
O=C(CN1CCN(C(c2ccccc2)c2ccccc2)CC1)N1CCOCC1	-14	37*	2	-5	24	-16
COc1ccc(C(CCN2CCCCC2)c2c(OC)cc(OC)c3c(-c4ccccc4)cc(=O)oc23)cc1 (stereo not drawn)	3	34*	31	7	14	10
CCOC(=O)N1CCC(N2CCN(C3CCCC3)C(CCO)C2)CC1 (stereo not drawn)	-5	80*	1	-11	-3	-21
CN1CCN(C(=O)N2c3ccccc3C=Cc3ccccc32)CC1	-25	71*	1	-13	98*	-17
O=C(NCc1ccco1)c1cccc(-c2cncc3nccn23)c1	0	2	0	1	12	4
COc1ccc(Cl)cc1NC(=O)C(OC)c1ccccc1 (stereo not drawn)	10	0	-1	-9	-1	2
COc1cc(/C=C2\SC(=O)N(c3ccc(Cl)cc3)C2=O)cc([N+](=O)[O-])c1O	2	17	-1	0	10	3
Cc1ccc(/C=N/N2CCN(Cc3cccc4ccccc34)CC2)o1	5	29*	-3	-3	-12	2
CN1CCN(CCCNC(=O)CCc2nnc3n(Cc4ccccc4Cl)c(=O)c4ccccc4n23)CC1	5	-6	2	-6	-1	16*
Cn1c(SCC(=O)N2CCCC2=O)nc2ccccc2c1=O	-27	5	12	2	21	-9
Cc1ccc(S(=O)(=O)NCC2CCCO2)cc1 (stereo not drawn)	14	-5	1	2	-12	0
CCOC(=O)Cn1c(=O)c2c(nc3n2CC(C)CN3Cc2ccccc2)n(C)c1=O (stereo not drawn)	-2	-5	1	-4	4	1
COc1ccc(NC(=O)C2(C)Cc3c(-c4cccc(C(F)(F)F)c4)ccnc3O2)cn1 (stereo not drawn)	-2	-10	-1	-2	-1	2
Cc1ccc(-c2nc3c4ccccc4ccn3c2Cc2ccccc2)cc1	-1	-11	-1	-2	-6	8
Cc1cc(C)n2nc(S(=O)(=O)NC(C)(C)C)nc2n1	19*	3	2	1	0	8
CCCCN1C(=O)C(CC(=O)NCCCN(C)C)CC(C(=O)N(C(C)C)C(C)C)=C1C (stereo not drawn)	1	-2	1	0	-4	7
Cc1ccc(Nc2nc3ccccc3nc2Nc2c(C)n(C)n(-c3ccccc3)c2=O)cc1	23*	-5	1	3	-11	12
Cc1cccc(-c2noc(-c3csc([C@@H]4C[C@H](O)[C@@H](CO)O4)n3)n2)c1	-10	-15	7	1	29*	8
COc1ccc(CCN2C(=O)C(Oc3ccccc3C)C2c2ccc3c(c2)OCO3)cc1 (stereo not drawn)	3	-1	5	1	13	-11
Cc1oc2c(c(=O)c1C)C(=O)CC(c1ccccc1)C2 (stereo not drawn)	-2	-3	-1	1	43*	7
SMILES	M5 PAM	M4 antag	CHRM4 agonist	CHRM5 agonist	CHRM5 antagonist	M4 PAM
Cc1ccc(-c2nc(CS(=O)CC(=O)NCc3ccc(Cl)cc3)c(C)o2)cc1 (stereo not drawn)	-1	-15	0	-2	-3	9
COCCNC(=O)C1(C)CCCN(Cc2cc(C(F)(F)F)ccc2Cl)C1 (stereo not drawn)	3	2	0	-1	-1	-2
O=C(NCC(=O)N1CCCCCCC1)c1ccc(Br)o1	6	0	0	-2	1	3
Cc1noc(C)c1S(=O)(=O)N(C)C[C@H]1Oc2c(NC(=O)NC(C)C)cccc2C(=O)N([C@H](C)CO)C[C@@H]1C	-3	2	2	-3	11	4
CS(=O)(=O)c1ccc(Cl)c(NC(=O)c2ccc(-n3cncn3)c([N+](=O)[O-])c2)c1	-5	2	1	1	3	-3
O=C1C=CC(=O)N1c1cccc(-c2ccccc2)c1	-16	42*	16	-2	2	-49
C=CCN1C(=O)S/C(=C\c2ccc(N3CCOCC3)cc2C)C1=O	-2	-6	5	2	2	27*
CC1(C)Cc2c(c(N3CCOCC3)nc3sc(C(=O)Nc4ccccc4)c(N)c23)CO1	3	-13	5	0	-7	5
CCOc1ccccc1N1CCN(Cc2cn[nH]c2-c2ccc(F)cc2)CC1	2	3	3	19	8	12
CCCn1c(SCC(=O)Nc2cccc(S(=O)(=O)NC3=NCCCCC3)c2)nc2ccccc2c1=O	24*	-5	0	-1	-5	4
CCNC(=O)c1cc2c(c(-c3cccc(-c4cc5ccccc5o4)c3)n1)[C@H](CCO)N(C(=O)NC(C)C)C2	-21	29*	15	0	26	-9
COC1=CCC2([N+](=O)[O-])CN(CCO)CC1([N+](=O)[O-])C2 (stereo not drawn)	19*	-2	3	10	9	17
Cc1ccc(C)n1-c1ccc(C(=O)NCc2ccncc2)cc1	-7	-2	2	-3	-1	11
CN(C)C(=O)c1cccc(-c2cccc(-c3nc(C(=O)NCc4ccccc4)cc4c3[C@@H](CCO)N(S(=O)C(C)(C)C)C4)c2)c1 (stereo partly drawn)	-18	9	22	4	18	-11
c1ccc(CN2CCN(C(c3ccccc3)c3ccccc3)CC2)cc1	-26	12	-2	-17	9	-15
Cc1cc([N+](=O)[O-])ccc1NCc1ccccc1	-21	16	11	-7	12	-15
CNC[C@H]1Oc2c(NS(=O)(=O)c3ccccc3)cccc2C(=O)N([C@H](C)CO)C[C@@H]1C	0	2	-2	-1	13	-5
COc1ccc(C(=O)C2CCCN(C(=O)c3cccc(Cn4cccn4)c3)C2)cc1F (stereo not drawn)	-5	-7	6	0	21	1
CCOc1ccc(CCNC(=O)Cn2nc(C)n3cccc3c2=O)cc1OCC	12	-8	1	-2	-26	4
COC(=O)c1[nH]c2ccc(C)cc2c1NC(=O)CCN1CCN(Cc2ccc3c(c2)OCO3)CC1	-12	25	2	-8	33*	-15
